DENV2 CPE = DENV2-induced cell death inhibition; DENV2-infected cells, cytopathic effect rescue, plate reader; CPE inhibition, % at 9.99 µM; actives 1.7% (n = 350,000); AID 651640; in the data active = CPE inhibition above about 20%, passing the limit was not always enough; tested in BHK-21 cells;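 also: 0% = median of neutral control wells and 100% = median of positive control wells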
E-selectin induc = E-selectin induction on HUVECs. HUVEC E-selectin immunofluorescence imaging; normalized: neutral wells 0, TNF-alpha wells 100. activation, % at 7.58 µM. actives 0.37% (n = 260,000). AID 686992;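 active = mean E-selectin-positive cell signal at least 10% of the positive control, reached in at least 60% of replicates, without over 20% cell loss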
Target sequence (P16581 whole entry, looked up): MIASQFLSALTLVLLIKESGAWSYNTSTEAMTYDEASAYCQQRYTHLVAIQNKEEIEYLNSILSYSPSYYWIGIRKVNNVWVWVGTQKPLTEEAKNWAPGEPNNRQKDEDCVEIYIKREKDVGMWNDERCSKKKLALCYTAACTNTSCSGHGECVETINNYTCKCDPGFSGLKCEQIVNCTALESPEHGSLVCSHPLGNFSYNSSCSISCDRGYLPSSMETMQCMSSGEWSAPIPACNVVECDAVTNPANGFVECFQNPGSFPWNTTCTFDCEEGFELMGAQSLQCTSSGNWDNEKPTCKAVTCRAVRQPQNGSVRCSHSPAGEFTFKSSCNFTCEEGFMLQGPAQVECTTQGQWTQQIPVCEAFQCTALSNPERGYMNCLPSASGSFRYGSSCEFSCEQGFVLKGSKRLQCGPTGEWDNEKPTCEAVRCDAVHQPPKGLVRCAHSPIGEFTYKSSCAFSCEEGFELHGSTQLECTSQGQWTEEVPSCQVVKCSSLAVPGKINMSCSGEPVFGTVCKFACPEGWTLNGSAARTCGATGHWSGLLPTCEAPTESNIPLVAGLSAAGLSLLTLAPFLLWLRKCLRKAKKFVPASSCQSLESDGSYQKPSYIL
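Test system – human umbilical vein endothelial cells (HUVEC), E-selectin induction · Input – 3,000 HUVEC seeded per well · Buffer or medium – EGM-2, gelatin · Compound dosing – single-point compound dose · Detection – immunofluorescence imaging · Measure – percent E-selectin-positive cells · Controls – TNF-alpha high, DMSO low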
C2C12 statin = protects C2C12 myotubes from simvastatin toxicity. ATP luminescence, 48 h; scaled: DMSO 0, geranylgeraniol control 100. actives 0.78% (n = 330,000). AID 602340. rescue of ATP level, % at 7.49 µM;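 active = mean ATP rescue above about 67%, or every replicate alone reaching that limit, limit read from the data, passing the limit was not always enough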;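 also: myotubes were challenged with 10 µM simvastatin during compound exposure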
Active calls of the source: *; ? = inconclusive; / = not tested or not shown; ! = not confirmed by another sample. The list is not random: actives were taken first. Their share in the collection is about 2.2%.

SMILES	DENV2 CPE	E-selectin induc	C2C12 statin
CNC(=O)C[C@H]1CC[C@H]2[C@@H](COc3ccc(NC(=O)c4ccc(F)cc4)cc3C(=O)N2C)O1	14.9	-0.1	9.6
Cc1ccc(Cn2c(C(C)Nc3nc(-c4ccc(Cl)c([N+](=O)[O-])c4)cs3)nc3cc(C(F)(F)F)ccc32)cc1 (centres undefined)	-16.9	-0.2	-11.7
CC(=O)OCCCN(C)CC/C=C1/c2ccccc2CSc2ccccc21	43.4*	/	/
O=C1CCN(Cc2ccc(Br)cc2)CCN1[C@H](CO)c1ccccc1	-2.6	-0.1	18.7
CS(=O)(=O)N1[C@@H]2Cn3c(cccc3=O)[C@H]1[C@@H](C(=O)NCc1ccccc1)[C@@H]2CO	8.6	0.6	5.8
Cc1cc(C(=O)N/N=C/C=C/c2ccc(Br)cc2)n[nH]1	?	0.1	-7.9
Cn1c(CCN2CCCCC2)nc2cc(NC(=O)Nc3ccccc3)ccc21	/	/	116.3*
O=S(=O)(c1ccc(F)cc1)N1CCN(c2ncccn2)CC1	1.4	0.2	-6.8
COCC#Cc1cnc2c(c1)C(=O)N([C@@H](C)CO)C[C@H](C)[C@H](CN(C)C(=O)NC1CCCC1)O2	7.0	-2.8	-9.8
CCCC#Cc1ccc([C@H]2[C@H](CO)N3CCCCN(CC4CCOCC4)C[C@@H]23)cc1	55.6*	0.0	-4.7
COc1cccc(-c2ccc3c(c2)[C@@H]2[C@@H](CCN2C(=O)C2CCOCC2)[C@@H](CO)N3)c1	1.1	1.2	15.9
COc1c2c(cc3oc(C)cc(=O)c13)OC(C(C)(C)OC1OC(CO)C(O)C(O)C1O)C2 (centres undefined)	?	-0.1	10.7
Cc1nc(NCc2ccco2)c2cn[nH]c2n1	-2.6	0.7	95.3*
CCCNC(=O)C[C@@H]1CC[C@H]2[C@@H](COC[C@H](O)CN2CC2CCCCC2)O1	-0.9	0.0	-9.8
CCO[C@@H]1OC(C(=O)NCc2ccccc2)=C[C@H](c2coc3ccccc3c2=O)[C@H]1CCCO	46.7*	-0.1	10.5
COc1ccc2c3c(n(C)c2c1)[C@@H](CO)N(C(=O)Nc1ccc(F)cc1)CC31CCN(C(=O)c2ccccc2F)CC1	40.3*	-0.3	/
C[C@@H]1CN([C@H](C)CO)S(=O)(=O)c2ccc(-c3ccc(F)cc3)cc2O[C@@H]1CN(C)C(=O)c1ccccc1F	0.1	-0.2	-16.2
CCC(C)[C@H](NS(=O)(=O)c1ccc(C)cc1)C(=O)N1CCC(C(=O)N2CCC(C(=O)OC)CC2)CC1 (some centres undefined)	82.3*	/	-8.7
O=C(Nc1ccccc1)N1C[C@H]2[C@@H](c3ccccc31)[C@H](CO)N2C(=O)c1ccccn1	1.3	0.4	15.7
CCCN(C)C[C@@H]1OCCCC[C@@H](C)Oc2ccc(NS(=O)(=O)c3ccccc3)cc2C(=O)N([C@@H](C)CO)C[C@@H]1C	-0.9	-0.2	-18.0
CC(=O)N1[C@@H]2Cn3c(ccc(-c4cccnc4)c3=O)[C@H]1[C@@H](C(=O)NC1Cc3ccccc3C1)[C@@H]2CO	-5.8	-0.1	3.5
C[C@H]1CCCCO[C@@H](CN(C)S(=O)(=O)c2cn(C)cn2)[C@@H](C)CN([C@@H](C)CO)C(=O)c2cc(NC(=O)Nc3ccccc3)ccc2O1	-3.4	0.8	/
N=c1oc2ccccc2cc1-c1nc2ccccc2c(=O)[nH]1	11.3	0.1	92.5*
Cc1noc(C)c1NC(=O)Nc1cccc2c1O[C@H](CN(C)C(=O)NC1CCCCC1)[C@@H](C)CN([C@@H](C)CO)C2=O	0.9	0.1	7.1
C[C@H](CO)N1C[C@H](C)[C@H](CN(C)C(=O)c2ccccc2F)Oc2ncc(-c3cccnc3)cc2C1=O	-12.5	-0.2	13.7
SMILES	DENV2 CPE	E-selectin induc	C2C12 statin
C[C@H](CO)N1C[C@H](C)[C@H](CN(C)Cc2ccc(Cl)c(Cl)c2)Oc2ccc(NS(=O)(=O)c3cccs3)cc2CC1=O	2.9	6.5	-4.8
O=C(CSc1nnc(-c2ccncc2)o1)Nc1cc(F)ccc1F	44.0*	/	7.4
Cc1noc(C)c1NC(=O)N(C)C[C@@H]1Oc2ccc(NC(=O)c3ccncc3)cc2C(=O)N([C@H](C)CO)C[C@@H]1C	-7.2	421.0*	-8.9
CC(C)OC(=O)N(C)C[C@H]1OCc2cnnn2CCCC(=O)N([C@H](C)CO)C[C@@H]1C	28.5*!	0.8	2.8
C[C@@H]1CCCCO[C@@H](CN(C)CC2CCCCC2)[C@@H](C)CN([C@H](C)CO)C(=O)c2cc(N(C)C)ccc2O1	48.3*	0.0	-14.4
CCCCn1c(N)c(N(CC)C(=O)c2ccncc2)c(=O)[nH]c1=O	-3.0	-2.4	-1.0
CCOC(=O)Cc1c(C)nc(N)[nH]c1=O	2.8	12.4	14.0
C[C@H](CO)N1C[C@H](C)[C@@H](CN(C)Cc2ccc(C(F)(F)F)cc2)OCCCC[C@H](C)Oc2ccc(NC(=O)c3ccccc3)cc2C1=O	-17.6	-0.3	/
CCCNC(=O)N1[C@@H]2Cn3c(cccc3=O)[C@H]1[C@@H](C(=O)N1CCC(Cc3ccccc3)CC1)[C@@H]2CO	4.4	0.7	6.6
C/C=C/c1ccc2c(c1)O[C@@H](CN(C)Cc1cccc(F)c1)[C@@H](C)CN([C@@H](C)CO)S2(=O)=O	-6.3	-0.4	1.7
CC1CCCN(CCOc2cccc(Oc3ccccc3)c2)C1 (centres undefined)	53.4*	0.0	6.7
CCCSC1=C(C#N)C(c2ccccc2C)CC(=O)N1 (centres undefined)	/	/	133.8*
C[C@@H]1CN([C@@H](C)CO)C(=O)c2cc(NC(=O)NC3CCCCC3)ccc2O[C@@H]1CN(C)Cc1ccncc1	5.3	-0.1	-20.6
CCS(=O)(=O)Nc1ccc2c(c1)C(=O)N(C)[C@H]1CC[C@@H](CC(=O)NCCOC)O[C@H]1CO2	-7.0	0.1	-11.6
CO[C@H]1CN(C)C(=O)c2cc(NC(=O)Nc3cccc(F)c3)ccc2OC[C@@H](C)N(C(=O)C2CC2)C[C@H]1C	/	7.0	7.7
CC(C)(C(=O)N1CCC1(C)C(=O)NC1Cc2ccccc2C1)c1ccccc1 (centres undefined)	-1.7	-0.7	5.8
Cn1nc(C(=O)NNC(=O)c2ccccc2F)c2ccccc2c1=O	14.3	/	1.3
COc1cccc(NC(=O)CN(C)C(=O)c2cccc(S(=O)(=O)N3c4ccccc4CC3C)c2)c1 (centres undefined)	57.8*	0.5	-7.0
Cc1ccc(S(=O)(=O)NNC(=O)c2cccc(O)c2)cc1	2.1	72.6*	5.3
COc1ccc2c3c([nH]c2c1)[C@@H](CO)NCC31CN(Cc2ccccc2F)C1	18.8	2.4	/
Cc1oc(-c2ccccc2F)nc1CN1CCC(C(=O)NCc2cccnc2)CC1	/	/	-8.4
CO[C@H]1CC[C@@H]2CCN(C)C(=O)[C@@H](C)[C@@H](OC)CN(C)C(=O)c3cccc(C#N)c3OC[C@@H]1O2	-1.5	-0.1	-0.6
